Source: PubChem BioAssay (several laboratories)
aDG glyco act: activators of alpha-DG glycosylation, primary screen, uHTS, Pro5-aDG cells, AlphaScreen; alpha-DG glycosylation AlphaScreen (IIH6); 0% Pro5, 100% B10-LARGE cell signal; activation, % at 10 µM; hit rate 0.22% among 360,000; AID 624168, 2012;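 active = activation of at least 8% versus controls, or a plate z-score of at least 8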;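 note: Pro5 are CHO cells carrying HIG-tagged alpha-DG that lacks glycosylation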
procasp7 counter: procaspase-7 activators, primary screen, counter-screen for procaspase-3 activator project, biochemical, absorbance, HTS, human | recombinant procaspase-7, Ac-DEVD-pNA absorbance 405 nm; D23A/D198A/D206A triple mutant, cannot self-cleave; scale: DMSO 0, 5 µM enzyme 100 | activation, % at 8.5 µM | hit rate 0.093% among 330,000;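 active = percent activation above the screen-wide mean plus 3 SD, cut at about 25% in these data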
Target sequence (P55210 whole entry D23A/D198A/D206A): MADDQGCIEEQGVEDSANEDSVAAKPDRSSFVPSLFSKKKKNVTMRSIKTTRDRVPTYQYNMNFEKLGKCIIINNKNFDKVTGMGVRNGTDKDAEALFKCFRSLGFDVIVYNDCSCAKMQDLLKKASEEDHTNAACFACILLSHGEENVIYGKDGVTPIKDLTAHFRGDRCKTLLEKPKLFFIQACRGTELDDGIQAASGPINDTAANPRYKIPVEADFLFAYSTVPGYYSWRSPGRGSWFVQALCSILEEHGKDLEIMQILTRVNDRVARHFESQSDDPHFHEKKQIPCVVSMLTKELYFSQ
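signal = Epi-absorbance of released pNA at 405 nm, two timepoints | assay system = Uncleavable procaspase-7 mutant enzyme | reagent = Ac-DEVD-pNA substrate, 400 µM as added | times = 1 h enzyme–compound preincubation and 2 h substrate reaction, both 25 °C | benchmarks = low DMSO alone, high DMSO plus 5 µM PC-7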
procasp3 activ: activators of human procaspase-3 D3A mutant, primary screen, biochemical, absorbance, PC-3 D3A mutant, single concentration. Caspase-3 (Homo sapiens), P42574. recombinant procaspase-3 D3A, Ac-DEVD-pNA absorbance 405 nm. activation, % at 8.5 µM. hit rate 0.11% among 330,000. AID 463141, 2010;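 active = activation above the mean of all tested compounds plus 3 SD, cut at about 21% in these data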;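 note: 0% = DMSO alone and 100% = DMSO wells spiked with extra 5 µM PC-3 D3A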
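Technique: 405 nm absorbance of p-nitroaniline, reads at 0 and 120 min; Test system: Procaspase-3 D3A mutant; Incubation: 1 h enzyme-compound preincubation, then 2 h substrate reaction, 25 °C; Repeats: singlicate, each compound tested once; Benchmarks: low control DMSO wells, high control DMSO plus 5 µM PC-3 D3A.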
MPTP block: mitochondrial permeability transition pore inhibitors, primary screen, biochemical, isolated mouse mitochondria, absorbance; hit rate 1.4% among 360,000; Ca2+ swelling absorbance, 30 min; inhibition, % at 10 µM;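 active = inhibition of 50% or more, scaled per plate between neutral and stimulator controls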;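 note: 0% = DMSO wells given calcium and 100% = 1 mM EGTA wells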
NR3A LBD binder: binders of NR3A ligand-binding domain, primary screen, biophysical, differential scanning fluorimetry, uHTS; hit rate 2.5% among 340,000; NR3A LBD differential scanning fluorimetry, Tm shift; 0% = protein alone, 100% = glycine-bound protein; Glutamate receptor ionotropic, NMDA 3A (GRIN3A) ligand-binding domain; AID 1259313, 2017; Tm shift relative to glycine control, % at 25 µM;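 active = melting temperature shift of at least 10% of the positive control shift, at one fixed dose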
MPTP counter: fluorescence retest of MPTP screen hits in isolated mitochondria, single concentration | membrane potential, Rhodamine 123 fluorescence | hit rate 78% among 5,000 | shares compounds with MPTP block | inhibition, % at 10 µM; in the data active = inhibition above about 22%;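 note: 0% = DMSO vehicle and 100% = positive control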
MPTP abs DR: mitochondrial permeability transition pore inhibitors, dose response, biochemical, absorbance, uHTS hits; AID 651561, 2012; isolated mitochondria swelling; shares compounds with MPTP block; hit rate 58% among 780; IC50, µM; in the data active = IC50 below about 20 µM
MPTP cs DR: fluorescent counter-screen in isolated mitochondria, dose response, counter-screen for MPTP inhibitor project, biochemical, fluorescence, uHTS hits | shares compounds with MPTP block | isolated mitochondria counterscreen, fluorescence read-out | IC50, µM | hit rate 49% among 780 | AID 651564, 2012; in the data active = IC50 below about 80 µM
An asterisk follows results filed as active; i = inactive; x = not tested or not shown; + = active, no number. Rows were chosen to be rich in hits. Some 3.7% of all compounds tested hit in one or more screens of this group.

SMILES	aDG glyco act	procasp7 counter	procasp3 activ	MPTP block	NR3A LBD binder	MPTP counter	others
O=C(CSc1ccc(F)cc1)Nc1ccccc1Br	0	7	1	0	-2	x
O=C(Nc1cc(S(=O)(=O)N2CCCCC2)ccc1N1CCCCC1)C1CC1	1	-12	1	1	-2	x
COc1ccc(S(=O)(=O)N2CCCCC2c2cc(C(=O)Nc3ccc(F)c(Cl)c3)no2)cc1 (configuration not stated)	2	x	x	1	x	x
CC(C)CNc1ncnc2c1ncn2[C@H]1CN(Cc2cccs2)C[C@@H](CO)O1	0	x	x	1	x	x
CCNC(=S)N(CCc1ccc(S(N)(=O)=O)cc1)C1CC(=O)N(c2ccccc2)C1=O (configuration not stated)	0	-13	-1	-2	-3	x
O=C(NCc1ccco1)c1sc(=S)n2c1[nH]c(=O)c1ccccc12	0	-3	-2	89*	9	77*
Clc1ccc(-c2nnc(Sc3nc4ccccc4o3)c3ccccc23)cc1	0	-9	3	2	1	x
CN(O)C(=O)Nc1ccc([N+](=O)[O-])cc1	0	8	4	83*	-12	96*
Cc1ccc(OCC(=O)O/N=C(\N)Cc2ccc(Cl)cc2)cc1	0	7	-4	2	1	x
Fc1ccc(NC(=S)NCCc2ccccc2)c(F)c1F	0	9	-1	77*	-8	92*
CNC(=O)COc1ccccc1C(=O)Nc1ccc2c(c1)oc1ccccc12	0	-1	0	12	0	x
COC(=O)Cc1cc(=O)n2[nH]c(C)cc2n1	0	2	12	+	-2	2	MPTP abs DR=>100;MPTP cs DR=>80
Cc1csc(NC(=O)c2cc3c(s2)CCCC3)n1	0	3	8	-1	2	x
O=C(NC(NC(=S)Nc1ccc(Cl)c(Cl)c1)C(Cl)(Cl)Cl)c1ccco1 (configuration not stated)	0	5	-6	100*	9	100*
O=C(Nc1ccccc1)c1cnc2ccccc2n1	0	7	6	1	3	x
CC1(C)CC(=Cc2cc(O)ccc2[N+](=O)[O-])C(=O)c2ccccc21	0	x	x	91*	x	94*
Cc1sc2ncnc(N3CCCCC3)c2c1C	0	7	-1	1	-1	x
CCCN1C(=O)/C(=C/c2ccc(C)o2)SC1=Nc1ccc(OC)cc1	0	9	-1	64*	3	-3	MPTP abs DR=i;MPTP cs DR=>80
CCN(CC(=O)NC1CCS(=O)(=O)C1)S(=O)(=O)c1ccc(C)c(C)c1 (configuration not stated)	0	-4	6	2	-2	x
O=C(CSc1nc2ccc(Cl)cc2[nH]1)NC1CCCc2ccccc21 (configuration not stated)	0	-12	-2	63*	-31	62*
Cc1ccc(NC(=O)COC(=O)COc2cccc3c2OC(C)(C)C3)c(C)c1	0	4	1	-1	0	x
Cc1ccccc1C(=O)N1CCC(C(=O)N2CCCc3ccccc32)CC1	0	7	-3	-2	1	x
CCOc1ccc(Nc2nc(Cc3nnc(SCC(=O)c4ccc(C)c(C)c4)o3)cs2)cc1	2	1	0	83*	-4	74*
FC(F)(F)Sc1ccc(NC(=S)NCc2ccccc2)cc1	0	3	-4	84*	20*	73*
CCn1cc(C(=O)NC2CCCc3c2cnn3-c2cccc(C)c2C)cn1 (configuration not stated)	5	7	0	87*	x	104*
CCOC(=O)CNC(=O)Cn1cnc2c(nnn2-c2ccccc2)c1=O	5	8	0	-1	4	x
